Reference: ChEMBL document CHEMBL3352177, “C-glycoside mimetics inhibit glioma stem cell proliferation, migration, and invasion” (J Med Chem, 2014)

Assays:
[1] = tested on: A-431; assay: Antiproliferative activity against human A431 cells after 48 to 72 hrs by MTT assay; format: functional, cell-based
Method in brief: (§1)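 MTT assay read 48 and 72 h after compound addition. Cell lines grown in DMEM with 10% heat-inactivated FCS, 2 mM L-glutamine, 1 mM sodium pyruvate; GBM stem cells grown as nonadherent neurospheres. IC50 by Hill equation fit; ≥3 independent experiments, each point repeated six times.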

[2] = Antimigratory activity against human Gli4 cells on matrix containing vitronectin after 24 hrs by 2-D migration assay; format: functional, cell-based
Method in brief: (§2)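 Boyden chamber 2D migration toward serum over 24 h on fibronectin, vitronectin or laminin matrix. Cells in DMEM with 0.1% BSA in the upper compartment with or without compound; 10% FCS medium below. Gli4/Gli7 taken from neurosphere cultures. Migrated cells methanol-fixed, crystal violet stained, counted at ×200. Ki from Hill equation fit; ≥3 independent experiments, each point in quadruplicate.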

[3] = Antiproliferative activity against mouse B16F10 cells after 48 to 72 hrs by MTT assay; format: functional, cell-based; conditions: B16-F10; method in brief: as §1
[4] = Antiproliferative activity against human Caco2 cells after 48 to 72 hrs by MTT assay; format: functional, cell-based; conditions: Caco-2; method in brief: as §1
[5] = tested on: SNB-75; assay: Antimigratory activity against human SNB75 cells on matrix containing vitronectin after 24 hrs by 2-D migration assay; format: functional, cell-based; method in brief: as §2
[6] = Antimigratory activity against human Gli7 cells on matrix containing laminin after 24 hrs by 2-D migration assay; format: functional, cell-based; method in brief: as §2
[7] = tested on: C6; assay: Antimigratory activity against rat C6 cells on matrix containing fibronectin after 24 hrs by 2-D migration assay; format: functional, cell-based; method in brief: as §2
[8] = Antimigratory activity against human Gli4 cells on matrix containing fibronectin after 24 hrs by 2-D migration assay; format: functional, cell-based; method in brief: as §2
[9] = tested on: C6; assay: Antimigratory activity against rat C6 cells on matrix containing vitronectin after 24 hrs by 2-D migration assay; format: functional, cell-based; method in brief: as §2
[10] = Cytotoxicity against rat cortical neurons at 100 uM by MAP2 immunofluorescence assay; conditions: cortical neurone
Method in brief: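 Rat E17 embryonic cortical neurons cultured 17 days, treated 48 h; then 5 μg/mL Hoechst 33342 and 10 μM propidium iodide for 30 min at 37 °C, PBS wash, 4% paraformaldehyde fixation. Fluorescence read on plate reader and by camera imaging; MAP2 immunofluorescence imaged; Triton X-100 (2%) control; mean % PI uptake from three wells per condition.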

[11] = tested on: DU-145; assay: Antiproliferative activity against human DU145 cells after 48 to 72 hrs by MTT assay; format: functional, cell-based; method in brief: as §1
[12] = Antimigratory activity against human Gli4 cells on matrix containing laminin after 24 hrs by 2-D migration assay; format: functional, cell-based; method in brief: as §2
[13] = tested on: MDA-MB-435; assay: Antiproliferative activity against human MDA-MB-435 cells after 48 to 72 hrs by MTT assay; format: functional, cell-based; method in brief: as §1
[14] = Antiproliferative activity against human Gli7 cells after 48 to 72 hrs by MTT assay; format: functional, cell-based; method in brief: as §1
[15] = tested on: MDA-MB-231; assay: Antiproliferative activity against human MDA-MB-231 cells after 48 to 72 hrs by MTT assay; format: functional, cell-based; method in brief: as §1
[16] = tested on: C6; assay: Antiproliferative activity against rat C6 cells after 48 to 72 hrs by MTT assay; format: functional, cell-based; method in brief: as §1
[17] = Antimigratory activity against human Gli7 cells on matrix containing vitronectin after 24 hrs by 2-D migration assay; format: functional, cell-based; method in brief: as §2
[18] = tested on: SNB-75; assay: Antimigratory activity against human SNB75 cells on matrix containing fibronectin after 24 hrs by 2-D migration assay; format: functional, cell-based; method in brief: as §2
[19] = Cytotoxicity against mouse astrocytes at 100 uM by MTT assay; format: cell-based; conditions: astrocyte
Method in brief: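 Primary astrocytes from day-2 newborn mouse cortex, kept 21 days (nonproliferative, GFAP-positive), exposed to compound up to 100 μM; viability by MTT assay.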

[20] = tested on: SNB-75; assay: Antiproliferative activity against human SNB75 cells after 48 to 72 hrs by MTT assay; format: functional, cell-based; method in brief: as §1
[21] = Antiinvasive activity against human Gli7 cells after 48 hrs by matrigel assay; format: functional, cell-based
[22] = tested on: C6; assay: Antimigratory activity against rat C6 cells on matrix containing laminin after 24 hrs by 2-D migration assay; format: functional, cell-based; method in brief: as §2
[23] = Antiinvasive activity against human Gli4 cells after 48 hrs by matrigel assay; format: functional, cell-based
[24] = Cytotoxicity against rat cortical neurons at 100 uM using propidium iodide by flow cytometry; conditions: cortical neurone
[25] = tested on: SNB-75; assay: Antimigratory activity against human SNB75 cells on matrix containing laminin after 24 hrs by 2-D migration assay; format: functional, cell-based; method in brief: as §2
[26] = Antimigratory activity against human Gli7 cells on matrix containing fibronectin after 24 hrs by 2-D migration assay; format: functional, cell-based; method in brief: as §2
[27] = Antiproliferative activity against human HuH7 cells after 48 to 72 hrs by MTT assay; format: functional, cell-based; conditions: Huh-7; method in brief: as §1
[28] = Antiproliferative activity against human Gli4F11 cells after 48 to 72 hrs by MTT assay

Structure (SMILES)	IC50 [1] [nM]	Ki [2] [nM]	IC50 [3] [nM]	IC50 [4] [nM]	Ki [5] [nM]	Ki [6] [nM]	Ki [7] [nM]	Ki [8] [nM]	Ki [9] [nM]	IC50 [11] [nM]	Ki [12] [nM]	IC50 [13] [nM]	IC50 [14] [nM]	IC50 [15] [nM]	IC50 [16] [nM]	Ki [17] [nM]	Ki [18] [nM]	IC50 [20] [nM]	Ki [22] [nM]	Ki [25] [nM]	also measured
CC1(C)O[C@@H]2[C@H](O1)[C@@H](Nc1cccc3ccccc13)[P@](=O)(c1ccccc1)O[C@@H]2[C@H]1COC(C)(C)O1	1340	36	> 100000	> 100000	100	100	126	31	300	> 100000	22	4690	2330	9810	5740	42	124	3410	77	60	Activity [10]: Toxic; Activity [19]: Toxic; Ki [21]: 46 nM; Ki [23]: 290 nM; Activity [24]: Toxic; Ki [26]: 16 nM; IC50 [27]: 6870 nM
CC[P@@]1(=O)O[C@H]([C@H]2COC(C)(C)O2)[C@@H]2OC(C)(C)O[C@@H]2[C@@H]1O	> 100000	194	> 100000	> 100000	66	1050	27	100	47	> 100000	239	> 100000	2500	> 100000	8660	438	19	4920	25	27	IC50 [28]: 3800 nM; Ki [26]: 64 nM; IC50 [27]: > 100000 nM
